# From PubChem BioAssay
# The list is not random: actives were taken first. Their share in the collection is about 1.9%.
# RanGTP-Imp inh – disruptors of Ran-importin-beta complex formation – biochemical, FRET, CFP-Ran, YFP-importin-beta, homogeneous, primary screen. cell-free CFP-Ran/YFP-importin-beta FRET ratio. inhibition, % (no concentration beside the values). hit rate 1.1% among 300,000;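 active means more than half of the replicate wells show a fall in the fluorescence ratio signal beyond about 16%, limit read from the data, passing the limit was not always enough; inconclusive means exactly half of the replicate wells pass the set limit; inactive means fewer than half of replicates pass the limit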;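 further: 0% = DMSO wells and 100% = Ran loaded with GDP instead of GTP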
# HDAC3 inhib – inhibitors of human histone deacetylase 3; O15379; hit rate 0.15% among 320,000; inhibition, % at 8.3 µM; recombinant HDAC3, fluorogenic peptide/trypsin coupled, fluorescence; in the data active means inhibition above about 26%, passing the limit was not always enough; inconclusive means no clear call, values can overlap the other calls
# LANA-H2A inh – blocks KSHV LANA binding to histone H2A/H2B | Q9QR71 | cell-free LANA-H2A/H2B peptide, fluorescence polarization | inhibition, % (test concentration not listed) | hit rate 0.6% among 320,000 | AID 2629; in the data active means inhibition mostly above about 10%, no sharp cut-off; inactive means mostly below about 6.7%
# Runt-CBFb FRET – inhibitors of human RUNX1 Runt domain binding to CBFb; hit rate 0.46% among 220,000; inhibition, % at 20 µM; Q01196+Q13951; Cerulean-Runt/Venus-CBFb FRET ratio 530/480, 1 h;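 active means inhibition over about 50% at 20 µM in the single-dose screen, limit read from the data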;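 further: 0% = DMSO wells and 100% = excess unlabeled CBFb competitor control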
# Target sequence (Q01196 whole entry, looked up, the tested form may be a part): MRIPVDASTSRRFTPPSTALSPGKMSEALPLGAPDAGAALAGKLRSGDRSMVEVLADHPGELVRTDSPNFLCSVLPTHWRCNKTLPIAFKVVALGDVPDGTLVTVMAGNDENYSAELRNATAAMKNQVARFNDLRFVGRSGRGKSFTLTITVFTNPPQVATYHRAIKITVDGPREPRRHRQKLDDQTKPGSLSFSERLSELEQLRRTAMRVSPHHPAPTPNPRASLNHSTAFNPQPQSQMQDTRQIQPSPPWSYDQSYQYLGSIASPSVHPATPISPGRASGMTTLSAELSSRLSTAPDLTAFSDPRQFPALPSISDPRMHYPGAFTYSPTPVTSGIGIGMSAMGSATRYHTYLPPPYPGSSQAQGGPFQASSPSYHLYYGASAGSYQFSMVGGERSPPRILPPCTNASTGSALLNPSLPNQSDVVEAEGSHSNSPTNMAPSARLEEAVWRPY
# Target sequence (Q13951 whole entry, looked up, the tested form may be a part): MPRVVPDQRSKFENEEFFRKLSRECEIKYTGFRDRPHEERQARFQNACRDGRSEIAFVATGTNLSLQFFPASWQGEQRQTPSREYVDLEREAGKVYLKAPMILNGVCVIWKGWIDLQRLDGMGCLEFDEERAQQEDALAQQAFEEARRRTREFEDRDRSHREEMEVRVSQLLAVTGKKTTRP
#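 Assay system: Cerulean-tagged RUNX1 Runt domain (FRET donor) fusion protein / Amount: 100 nM each of Venus-CBFb and Cerulean-Runt domain / Medium: Tris buffer pH 7.5 with salts and BSA / Also added: Venus-CBFb 100 nM / Schedule: 1 h complex formation plus 1 h compound treatment, room temperature / Signal: FRET fluorescence / Read-out: loss of energy transfer signal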
# CaV13 ICDI inh – Primary screen for inhibitors of IQ motif and Ca2+-dependent inactivation inhibitor domain binding in CACNA1D, Förster resonance energy transfer in living cells, … | HEK cells, CFP/YFP FRET ICDI-IQ, plate reader, 10 min; percent FRET-ratio fall versus neutral wells | inhibition, % at 12.3 µM | hit rate 0.098% among 340,000;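 active means mean replicate inhibition of at least 30% and at least 1% of replicates passing that level; inconclusive means only one of the two criteria is met; inactive means neither criterion is met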;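 further: 0% = median of the neutral control wells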
# Runt-SMMHC FRET – blocks binding of human RUNX1 Runt domain to CBFb-SMMHC; inhibition, % at 20 µM; Cerulean-Runt/Venus-CBFb-SMMHC FRET ratio 530/480, 1 h; Q01196+Q13951; hit rate 0.74% among 220,000;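 active means mean inhibition across duplicate retests at 20 µM reaching about 50%, limit read from the data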;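 further: 0% = DMSO wells and 100% = wells with excess untagged CBFb-SMMHC; inhibitors lower the FRET ratio by blocking Runt binding to CBFb-SMMHC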
# YIC counter – counter-screen: alters YIC FRET probe signal; shares compounds with RanGTP-Imp inh; Purified YIC probe, intramolecular FRET ratio YFP/CFP; IC50, µM; hit rate 40% among 1,000;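 active means fitted half-maximal inhibitory concentration no more than tenfold above the top dose tested; inconclusive means flat fit with 30 to 70% activity, or poor fit; inactive means half-maximal concentration beyond tenfold above the top dose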
# * hit, by the source's call; ? = inconclusive; . = no result given; + = active, no number.
SMILES,RanGTP-Imp inh,HDAC3 inhib,LANA-H2A inh,Runt-CBFb FRET,CaV13 ICDI inh,Runt-SMMHC FRET,YIC counter
Cc1ccc[n+](-c2[nH]c(=O)sc2/C=N/N=C(\[O-])c2cccnc2)c1,2.0,2.7,-1.5,.,-3.8,.,.
COc1ccc(OC)c(S(=O)(=O)n2ccnc2C)c1,27.0*,-0.3,5.9,0.5,-3.8,3.4,>50
CCN1C(=S)SC(=O)C1=C1C=C(C)N(Cc2ccco2)C(C)=C1,36.6*,22.7,3.0,7.3,-4.1,46.8,10.7*
COC(=O)C1CCN(C(=O)[C@H](C)NC(=O)C2CC(=O)N(c3ccc(F)cc3)C2)CC1 (stereo not given in full),0.1,0.5,-3.3,.,-2.6,.,.
CC(NC(=O)CCC(=O)NC(C)c1ccccc1)c1ccccc1 (stereo not given),2.4,-2.0,1.3,.,-4.0,.,.
Cc1cccn2c(=O)c(/C=C(\C#N)C(=O)NC3CCS(=O)(=O)C3)c(Oc3ccc(F)cc3)nc12 (stereo not given),37.2*,-1.4,2.7,.,-4.6,.,18.4*
CCN(CC)P(=O)(Nc1ccc(Br)cc1)c1c(C)nn(CCC#N)c1NC(=O)c1ccc(Cl)cc1 (stereo not given),2.0,6.1,0.8,.,-2.9,.,.
N#Cc1ccccc1NC(=O)C1CC(=O)N(c2ccc3c4c(cccc24)CC3)C1 (stereo not given),22.4*,-2.1,-2.0,-0.8,-3.1,1.5,>50
Cc1ccc(NC(=O)C2CC(=O)N(c3ccc4c5c(cccc35)CC4)C2)cc1 (stereo not given),-5.2,7.5,-5.5,-2.1,-3.3,-2.0,.
C/C(CC(=O)Nc1ccc([N+](=O)[O-])cc1)=N\NC(=O)c1ccccc1O,-0.9,-2.6,0.0,.,-3.0,.,.
Cc1ccc(Cn2cccc2C2=NC(C)CO2)cc1 (stereo not given),2.2,-2.9,-5.3,2.2,-5.2,0.8,.
COc1ccc(CCNC(=O)CSCc2ccc(F)cc2)cc1OC,1.9,4.4,-2.4,0.7,-16.8,2.8,.
Cc1ccc(C2CC(c3ccc(C)cc3)n3nc(N)nc3N2)cc1 (stereo not given),-2.3,-2.3,-4.5,0.6,-2.7,-0.5,.
Cc1cccc(Oc2nc3ccccn3c(=O)c2/C=C(\C#N)C(=O)NC2CCS(=O)(=O)C2)c1 (stereo not given),26.9*,.,-0.2,4.2,-0.7,80.6*,47.7*
Cc1cccc(C(=O)Nc2sc(C)c(-c3ccccc3)c2C#N)c1,38.9*,1.8,3.8,3.4,.,3.9,>50
O=C1Nc2ccccc2/C1=C/c1ccccc1F,-3.2,-7.1,-6.1,.,-18.1,.,.
Cc1cccc(-n2[nH]c3c4c(ccc3c2=O)C(=O)c2ccccc2C4=O)c1,-0.1,-4.6,-4.8,-2.9,-3.2,-5.0,.
Cc1ccc(C(=O)Nc2nnc(SCC(=O)N3CCCc4ccccc43)s2)cc1,39.1*,4.1,1.1,0.7,-2.0,1.1,>50
O=Cc1ccc(N2Cc3ccccc3C2)cc1,18.0*,-9.4,-8.0,.,13.2,.,>50
CN1CCCN(C(=O)Cc2c(Cl)cccc2Cl)c2nc3ccccc3nc21,21.7*,-5.2,9.9,48.3,-4.3,53.7*,27.8*
Cc1ccc(C)c(NC(=S)N(C)CCc2ccccn2)c1,24.5*,8.5,-4.7,-1.6,-5.2,-8.1,>50
CCCC(=O)NNc1c2ccccc2nc2ccccc12,20.8*,6.3,-0.2,40.5,-4.5,26.3,>50
CC(C)CCN(CCC(C)C)CC(O)Cn1c2ccccc2c(=O)c2ccccc21 (stereo not given),57.2*,-2.7,1.2,107.1*,+,82.5*,3.73*
C/C(N)=C(/C#N)C(=O)COc1ncnc2ccccc12,21.8*,-4.9,-2.3,.,-8.4,.,>50
Cc1cc2c(c(=O)n1C1CC1)C(c1cccc(Cl)c1)C(C#N)=C(N)O2 (stereo not given),19.9*,-6.0,-0.4,6.2,-6.1,3.1,>50
SMILES,RanGTP-Imp inh,HDAC3 inhib,LANA-H2A inh,Runt-CBFb FRET,CaV13 ICDI inh,Runt-SMMHC FRET,YIC counter
Cc1nn2c(NCc3cccnc3)c3c(nc2c1-c1ccccc1)CCC3,10.7,5.1,5.1,-6.6,-11.0,-2.0,.
O=c1cc(N2CCN(c3ccc(F)cc3)CC2)[nH]c(=O)n1Cc1ccc(F)cc1,5.4,-0.2,-3.4,-0.3,-9.5,1.8,.
CCN(Cc1cc(=O)oc2cc(C)ccc12)c1ccccc1,-2.2,0.4,0.8,.,-3.7,.,.
Cc1cc2oc(=O)cc(CN3CCC(C)CC3)c2cc1Cl,1.0,2.2,-0.5,-3.7,.,-3.1,.
CC(C)Nc1nnc(SCC(=O)N2CCN(C(=O)c3ccco3)CC2)s1,.,7.1,4.5,.,-7.7,.,.
O=c1[nH]c(Nc2ccccn2)cc2ccccc12,37.7*,-54.7,-0.5,.,-10.7,.,>50
Cc1onc(-c2ccccc2)c1C(=O)Nc1cccc2nsnc12,22.4*,-3.3,-3.8,9.5,-5.5,25.2,37*
Cc1ccc(OCc2nnc(SCC(=O)CC(=O)Nc3ccccc3)o2)cc1,26.6*,10.0,17.3*,-3.5,-5.4,2.9,>50
C=CCn1c(=O)c(C(=O)Nc2ccc(C)cc2)c(O)c2ccccc21,28.2*,-8.5,-5.3,.,-20.3,.,>50
O=C(O)C1CCCCC1C(=O)Nc1ccc(Cl)cc1Cl (stereo not given),5.9,9.0,5.7,1.4,-8.2,3.8,.
CC1(C(=O)NS(=O)(=O)c2ccc(Cl)s2)CCN1C(=O)Cc1ccc(Cl)cc1Cl (stereo not given),.,.,.,.,-7.1,.,.
O=C(NCc1cccs1)c1ccc([N+](=O)[O-])cc1,1.2,2.9,4.8,2.1,-17.6,-5.8,.
C=CCN1C=C/C(=C\C=C(C#N)C#N)c2ccccc21,-6.5,4.8,-22.7,-0.2,6.0,14.6,.
CCN(CC)c1ccc(/C=N/NC(=O)c2cccc(S(=O)(=O)Nc3ccccc3OC)c2)cc1,4.7,9.7,-4.2,-136.8,-14.3,46.7,.
Cc1cc(N2C(=O)C(O)=C(C(=O)c3cc4ccccc4o3)C2c2cccc(Cl)c2)no1 (stereo not given),25.2*,2.8,-4.2,.,-1.8,.,7.37*
CCCOc1ccc(C(=O)NC(=S)N2CCN(c3ncc4c(=O)c(C(=O)O)cn(CC)c4n3)CC2)cc1,.,.,.,.,-5.1,.,.
CC(C)(C)C1CCc2c(sc3c2C(=O)NC(c2ccco2)N3)C1 (stereo not given),4.3,3.4,1.2,1.7,-7.4,5.7,.
CC12OC1C1(O)CCCC1=CC2=O (stereo not given),19.8*,5.1,-0.7,.,.,.,>50
O=c1cc(C(F)(F)F)[nH]c2ccc(C(F)(F)F)cc12,5.7,-5.9,-0.1,0.3,-13.0,-1.2,.
Cc1ccc(S(=O)(=O)c2cc3c(=O)n4cccc(C)c4nc3n(C3CCCCC3)c2=N)cc1,33.7*,2.3,-2.8,.,.,.,3.87*
